# Tests used:
# [1] = biological target: T1, Hypoxia inducible factors; HIF-1-alpha, HIF-2-alpha (Homo sapiens, UniProt Q16665+Q99814); test: Inhibition of 1, 10-phenanthroline-induced HIF1 activity in human T47D cells by cell based reporter assay
# Procedure, shortened: (§1)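 T47D cells grown in DMEM/F12 with glutamine, 10% FCS and penicillin/streptomycin at 37 °C under 5% CO2, then transiently transfected with the pHRE-TK-Luc reporter. Compounds from DMSO stocks were tested at half-log concentrations for 16 h, with luciferase read-out. IC50 was taken from curve fits of triplicate experiments.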
# T47D [2] = test: Cell viability of human T47D cells under hypoxic condition after 16 hrs; format: functional, cell-based
# MDA-MB-231 [3] = test: Inhibition of human MDA-MB-231 cells assessed as cell viability under hypoxic condition after 48 hrs; format: functional, cell-based; conditions: MDA-MB-231, 48 h
# Procedure, shortened: (§2)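 Neutral Red proliferation/viability assay on T47D or MDA-MB-231 cells kept in DMEM/F12 with 10% FCS at 37 °C under 5% CO2, with 48 h compound exposure. Read-out was OD540, and % inhibition = 1 − OD540(treated)/OD540(control). IC50 was derived from the concentration–response data.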
# [4] = biological target: T1, Hypoxia inducible factors; HIF-1-alpha, HIF-2-alpha; test: Inhibition of HIF1 activity in human T47D cells by cell based reporter assay; procedure, shortened: as §1
# MDA-MB-231 [5] = test: Inhibition of human MDA-MB-231 cells assessed as cell viability under normoxic condition after 48 hrs; format: functional, cell-based; conditions: MDA-MB-231, 48 h; procedure, shortened: as §2
# T47D [6] = test: Inhibition of human T47D cells assessed as cell viability under normoxic condition after 48 hrs; format: functional, cell-based; procedure, shortened: as §2
# T47D [7] = test: Inhibition of human T47D cells assessed as cell viability under hypoxic condition after 48 hrs; format: functional, cell-based; procedure, shortened: as §2
compound,measurement,setting,value
COc1ccc2c(O)c(O)ccc2c1-c1c(OC)ccc2c(O)c(O)ccc12,IC50,[1],5.1 µM
same,IC50,T47D [2],19 µM
same,IC50,MDA-MB-231 [3],7 µM
same,IC50,[4],4.3 µM
same,IC50,MDA-MB-231 [5],6 µM
same,IC50,T47D [6],8.7 µM
same,IC50,T47D [7],8.3 µM
